Assays:
[1] = molecular target: T1, Dihydrofolate reductase (Homo sapiens) (UniProt P00374)
T1 sequence (whole entry): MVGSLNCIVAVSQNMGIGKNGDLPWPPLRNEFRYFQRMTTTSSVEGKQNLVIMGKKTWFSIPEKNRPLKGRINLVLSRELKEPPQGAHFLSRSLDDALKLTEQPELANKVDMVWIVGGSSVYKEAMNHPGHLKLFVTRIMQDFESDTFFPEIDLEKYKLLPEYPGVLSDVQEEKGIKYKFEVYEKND

A549 = assay: In vitro antitumor activity against A549 human non-small lung carcinoma cells containing 10% fetal bovine serum; type: functional, cell-based
In short: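 Cells plated at 2000-3000/well in RPMI with 10% fetal bovine serum and left to adhere for 24 h at 37 °C in humidified 5% CO2. Drug (0.1-1000 nM) then added for a further 72 h of continuous exposure. Sulforhodamine B staining read-out. Growth taken as % of untreated controls and plotted against log drug concentration to give IC50.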

SCC-25 = assay: In vitro antitumor activity against SCC25 human head and neck squamous carcinoma cells containing 10% fetal bovine serum; type: functional, cell-based
In short: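 Clonogenic assay. Cells kept in Dulbecco's MEM with 10% FBS and hydrocortisone (400 µg/L). Exponential-phase cells preincubated without drug for 48 h, exposed to 0.01-5000 nM for 72 h, then replated in fresh medium. After 14 days, colonies of ≥5 cells stained with crystal violet and counted. Survival taken as % of untreated controls and IC50 estimated from a log-log plot. Replicate plates, at least three separate days.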

KM12 = assay: The IC50 value was measured on KM-12 cell line in colon tumor type.; type: functional, cell-based; conditions: Homo sapiens
In short: (§1)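 Standard NCI cell-line panel protocol. Cells plated in 96-well format and treated continuously with drug for 48 h. Total protein stained with Sulforhodamine B and IC50 derived.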

Malme-3M = assay: The IC50 value was measured on MALME-3M cell line in melanoma tumor type; type: functional, cell-based; conditions: Homo sapiens
In short: as §1

HT-29 = assay: The IC50 value was measured on HT-29 cell line in colon tumor type.; type: functional, cell-based; conditions: Homo sapiens
In short: as §1

NCI/ADR-RES = assay: The IC50 value was measured on MCF7-ADR cell line in breast tumor type.; type: functional, cell-based; conditions: Homo sapiens
In short: as §1

HCT-116 = assay: The IC50 value was measured on HCT116 cell line in colon tumor type.; type: functional, cell-based; conditions: Homo sapiens
In short: as §1

SF-539 = assay: The IC50 value was measured on SF-539 cell line in CNS tumor type.; type: functional, cell-based; conditions: Homo sapiens
In short: as §1

SK-MEL-5 = assay: The IC50 value was measured on SK-MEL-5 cell line in melanoma tumor type.; type: functional, cell-based; conditions: Homo sapiens
In short: as §1

SK-MEL-28 = assay: The IC50 value was measured on SKMEL-28 cell line in melanoma tumor type.; type: functional, cell-based; conditions: Homo sapiens
In short: as §1

SW-620 = assay: The IC50 value was measured on SW-620 cell line in colon tumor type.; type: functional, cell-based; conditions: Homo sapiens
In short: as §1

OVCAR-5 = assay: The IC50 value was measured on OVCAR-5 cell line in ovarian tumor type.; type: functional, cell-based; conditions: Homo sapiens
In short: as §1

PC-3 = assay: The IC50 value was measured on PC-3 cell line in prostate tumor type.; type: functional, cell-based; conditions: Homo sapiens
In short: as §1

NCI-H522 = assay: The IC50 value was measured on NCl-H522 cell line in NSCL tumor type.; type: functional, cell-based; conditions: Homo sapiens
In short: as §1

SF-268 = assay: The IC50 value was measured on SF-268 cell line in CNS tumor type.; type: functional, cell-based; conditions: Homo sapiens
In short: as §1

EKVX = assay: The IC50 value was measured on EKVX cell line in NSCL tumor type.; type: functional, cell-based; conditions: Homo sapiens
In short: as §1

MCF7 = assay: The IC50 value was measured on MCF-7 cell line in breast tumor type; type: functional, cell-based; conditions: Homo sapiens
In short: as §1

ACHN = assay: The IC50 value was measured on ACHN cell line in renal tumor type.; type: functional, cell-based; conditions: Homo sapiens
In short: as §1

NCI-H23 = assay: The IC50 value was measured on NCl-H23 cell line in NSCL tumor type.; type: functional, cell-based; conditions: Homo sapiens
In short: as §1

OVCAR-3 [2] = assay: The IC50 value was measured on OVCAR-3 cell line in ovarian tumor t; type: functional, cell-based; conditions: Homo sapiens
In short: as §1

NCI-H460 = assay: The IC50 value was measured on NCl-H460 cell line in NSCL tumor type; type: functional, cell-based; conditions: Homo sapiens
In short: as §1

HCT-15 = assay: The IC50 value was measured on HCT-15 cell line in colon tumor type.; type: functional, cell-based; conditions: Homo sapiens
In short: as §1

DU-145 = assay: The IC50 value was measured on DU-145 cell line in prostate tumor type.; type: functional, cell-based; conditions: Homo sapiens
In short: as §1

UO-31 = assay: The IC50 value was measured on UO-31 cell line in renal tumor type.; type: functional, cell-based; conditions: Homo sapiens
In short: as §1

OVCAR-8 = assay: The IC50 value was measured on OVCAR-8 cell line in ovarian tumor type.; type: functional, cell-based; conditions: Homo sapiens
In short: as §1

LOX IMVI [3] = assay: The IC50 value was measured on LOX […] cell line in melanoma tumor ty; type: functional, cell-based; conditions: Homo sapiens
In short: as §1

UACC-62 = assay: The IC50 value was measured on UACC-62 cell line in melanoma tumor type.; type: functional, cell-based; conditions: Homo sapiens
In short: as §1

Mus musculus [4] = assay: Tumor size of subcutaneously implanted SCC-VII squamous cell carcinoma in mice on day 7; conditions: route subcutaneous
Mus musculus [5] = assay: Tumor growth delay of subcutaneously implanted SCC-VII squamous cell carcinoma in mice; conditions: route subcutaneous
Mus musculus [6] = assay: Time to reach 10 mm Tumor size of subcutaneously implanted SCC-VII squamous cell carcinoma in mice; conditions: route subcutaneous
786-0 [7] = assay: The IC50 value was measured on 786-0 cell line in ovarian tumor t; type: functional, cell-based; conditions: Homo sapiens, in the assay text read “renal” for “ovarian”
In short: as §1

SNB-75 = assay: The IC50 value was measured on SNB-75 cell line in CNS tumor type.; type: functional, cell-based; conditions: Homo sapiens
In short: as §1

Mus musculus [8] = assay: Tumor size of subcutaneously implanted SCC-VII squamous cell carcinoma in mice on day 0; conditions: route subcutaneous
LOX IMVI [9] = assay: The IC50 value was measured on LOX IMVI cell line in melanoma tumor ty; type: functional, cell-based; conditions: Homo sapiens
In short: as §1

786-0 [10] = assay: The IC50 value was measured on 786-0 cell line in ovarian tumor; type: functional, cell-based; conditions: Homo sapiens, in the assay text read “renal” for “ovarian”
In short: as §1

OVCAR-3 [11] = assay: The IC50 value was measured on OVCAR-3 cell line in ovarian tumor; type: functional, cell-based; conditions: Homo sapiens
In short: as §1

786-0 [12] = assay: cells; conditions: Homo sapiens

| SMILES | IC50/[E] (nM milliunit-1) [1] | IC50 (A549) [µM] | IC50 (SCC-25) [µM] | IC50 (KM12) [µM] | IC50 (Malme-3M) [µM] | IC50 (HT-29) [µM] | IC50 (NCI/ADR-RES) [µM] | IC50 (HCT-116) [µM] | IC50 (SF-539) [µM] | IC50 (SK-MEL-5) [µM] | IC50 (SK-MEL-28) [µM] | IC50 (SW-620) [µM] | IC50 (OVCAR-5) [µM] | IC50 (PC-3) [µM] | IC50 (NCI-H522) [µM] | IC50 (SF-268) [µM] | IC50 (EKVX) [µM] | IC50 (MCF7) [µM] | IC50 (ACHN) [µM] | IC50 (NCI-H23) [µM] | also measured |
| --- | --- | --- | --- | --- | --- | --- | --- | --- | --- | --- | --- | --- | --- | --- | --- | --- | --- | --- | --- | --- | --- |
| Nc1nc(N)c2nc(CNc3ccc(C(=O)NC(CNC(=O)c4ccccc4C(=O)O)C(=O)O)cc3)cnc2n1 (stereo unspecified) | 3.5 | 0.023 |  |  |  |  |  |  |  |  |  |  |  |  |  |  |  |  |  |  |  |
| Nc1nc(N)c2nc(CNc3ccc(C(=O)NC(CCCNC(=O)c4cccc(C(=O)O)c4)C(=O)O)cc3)cnc2n1 (stereo unspecified) | 2.2 | 0.045 | 0.0029 |  |  |  |  |  |  |  |  |  |  |  |  |  |  |  |  |  |  |
| Nc1nc(N)c2nc(CNc3ccc(C(=O)NC(CCCCNC(=O)c4ccccc4C(=O)O)C(=O)O)cc3)cnc2n1 (stereo unspecified) |  | 0.0052 |  | 0.0049 | > 1 | 0.0057 | 0.0091 | 0.0006 | 0.026 | 0.091 | > 1 | 0.0034 | > 1 | 0.005 | > 1 | 0.0084 | 0.036 | 0.005 | 0.0052 | 0.0092 | IC50 (OVCAR-3 [2]): > 1 µM; IC50 (NCI-H460): 0.0042 µM; IC50 (HCT-15): 0.0052 µM; IC50 (DU-145): 0.0091 µM; IC50 (UO-31): 0.0078 µM; IC50 (OVCAR-8): 0.0059 µM; IC50 (LOX IMVI [3]): 0.0009 µM; IC50 (UACC-62): > 1 µM |
| Nc1nc(N)c2nc(CNc3ccc(C(=O)NC(CCNC(=O)c4ccccc4C(=O)O)C(=O)O)cc3)cnc2n1 (stereo unspecified) | 2.5 | 0.022 |  | > 1 | > 1 | 0.0098 | > 1 | 0.005 | 0.057 | 0.085 | > 1 | 0.0063 | 0.086 | 0.0067 | > 1 | > 0.1 | 0.021 | > 1 | 0.045 | 0.032 | Tumor size (Mus musculus [4]): 5.1 mm; TGD (Mus musculus [5]): 2.6 days; Time (Mus musculus [6]): 9.8 days; IC50 (786-0 [7]): 0.0092 µM; IC50 (SNB-75): > 1 µM; Tumor size (Mus musculus [8]): 1.1 mm; IC50 (OVCAR-3 [2]): > 1 µM; IC50 (NCI-H460): 0.014 µM; IC50 (HCT-15): 0.0072 µM; IC50 (DU-145): 0.034 µM; IC50 (UO-31): 0.008 µM; IC50 (LOX IMVI [9]): 0.0044 µM; IC50 (OVCAR-8): 0.0081 µM; IC50 (UACC-62): 0.012 µM |
| Nc1nc(N)c2nc(CNc3ccc(C(=O)NC(CCCNC(=O)c4ccc(C(=O)O)cc4)C(=O)O)cc3)cnc2n1 (stereo unspecified) | 2.8 | 3.3 | 0.072 |  |  |  |  |  |  |  |  |  |  |  |  |  |  |  |  |  |  |
| Nc1nc(N)c2nc(CNc3ccc(C(=O)NC(CCCNC(=O)c4ccccc4C(=O)O)C(=O)O)cc3)cnc2n1 (stereo unspecified) | 2 | 0.0013 | 0.0003 | 0.0032 | 0.002 | 0.0012 | 0.0027 | 0.0003 | 0.0037 | 0.006 | 0.0046 | 0.0019 | 0.0025 | > 0.1 | 0.023 | 0.0025 | 0.023 | 0.0036 | 0.0024 | 0.0044 | IC50 (786-0 [10]): 0.0006 µM; Tumor size (Mus musculus [4]): 6.8 mm; TGD (Mus musculus [5]): 5 days; Time (Mus musculus [6]): 12 days; IC50 (SNB-75): > 10 µM; Tumor size (Mus musculus [8]): 2.1 mm; IC50 (NCI-H460): 0.0005 µM; IC50 (HCT-15): 0.0012 µM; IC50 (DU-145): 0.0095 µM; IC50 (OVCAR-3 [11]): > 0.1 µM; IC50 (UO-31): 0.0055 µM; IC50 (LOX IMVI [9]): 0.0004 µM; IC50 (OVCAR-8): 0.0024 µM; IC50 (UACC-62): 0.0018 µM |
| Nc1nc(N)c2nc(CNc3ccc(C(=O)NC(CCCNC(=O)c4cc(Cl)c(Cl)cc4C(=O)O)C(=O)O)cc3)cnc2n1 (stereo unspecified) | 2.4 |  | 0.018 |  |  |  |  |  |  |  |  |  |  |  |  |  |  |  |  |  |  |
| CN(Cc1cnc2nc(N)nc(N)c2n1)c1ccc(C(=O)N[C@@H](CCC(=O)O)C(=O)O)cc1 [METHOTREXATE] |  | 0.023 | 0.027 | 0.042 | > 1 | 0.032 | 0.078 | 0.03 | 0.035 | 0.087 | > 1 | 0.033 | > 1 | 0.002 | 0.229 | 0.052 | > 1 | 0.036 | 0.04 | 0.043 | IC50 (786-0 [12]): 0.033 µM; Tumor size (Mus musculus [4]): 7.3 mm; TGD (Mus musculus [5]): 5 days; Time (Mus musculus [6]): 12 days; IC50 (SNB-75): > 10 µM; Tumor size (Mus musculus [8]): 1.6 mm; IC50 (OVCAR-3 [2]): 0.398 µM; IC50 (NCI-H460): 0.028 µM; IC50 (HCT-15): 0.03 µM; IC50 (DU-145): 0.023 µM; IC50 (UO-31): 0.191 µM; IC50 (LOX IMVI [9]): 0.026 µM; IC50 (OVCAR-8): 0.031 µM; IC50 (UACC-62): 0.028 µM |
